In general, inhibition refers to the percentage by which the read-out fell short of the control. The low end stands for a response near the control, the high end for a response far below the control. A word on the pKi: it is the Ki on a negative log10 scale, so that one unit is a factor of ten. A low value points to a large Ki. By ED50 is commonly meant the dose that gives a 50% effect, or the effect in half of the subjects.

The values below come from ChEMBL document CHEMBL1126078, “Benzodiazepine receptor affinity and interaction of some N-(indol-3-ylglyoxylyl)amine derivatives” (J Med Chem, 1992).

pKi: −log10 of the molar value. Active and inactive are the calls of the source. The calls are words filed in the database; no cut-off is given here.

Assay [1] addresses T1, GABA-A receptor; anion channel (Bos taurus) (UniProt P10063+P08220+P20237+P08219+P10064+P22300). Kind of assay: In vitro inhibition of [3H]flunitrazepam binding to GABA-A benzodiazepine receptor of bovine cerebral cortical membranes at 1 uM. In short, it runs like this:
(§1)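 Bovine cortex membranes (sucrose homogenate, 50 000g pellet, frozen and washed to remove endogenous GABA) in 50 mM Tris-HCl pH 7.4; 0.4 mg protein incubated 90 min at 0 °C with 0.2 nM [3H]flunitrazepam, filtered, counted. Nonspecific binding with 10 μM diazepam. Single test concentration 10 μM, or 1 μM where insoluble; mean ± SEM of five determinations.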

The target in assay [2] is T1, GABA-A receptor; anion channel (Bos taurus). Kind of assay: In vitro inhibition of specific binding of [3H]flunitrazepam to benzodiazepine receptor in bovine cerebral cortex membrane at a concentration of 10 uM. In kind it is cell membranes. In short, it runs like this: as §1
For assay [3] the target is unchanged. As to the kind of experiment: Relative binding to GABA-A receptor in the presence and absence of GABA (GABA shift), Ki(-GABA)/Ki(+GABA). In kind it is protein-complex assay. In short, it runs like this: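 Same [3H]flunitrazepam (0.2 nM, 0 °C, 90 min) binding with GABA-depleted washed bovine cortical membranes. IC50 from log-probit analysis of 6–8 concentrations in triplicate, measured with and without 10 μM GABA; Ki by Cheng–Prusoff (Kd 1.8 nM). Ratio = Ki without GABA / Ki with GABA; Ki means ± SEM of three determinations.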

In assay [4] the target is GABA-A receptor; anion channel. As to the kind of experiment: (§2) In vitro inhibition of [3H]flunitrazepam binding to GABA-A benzodiazepine receptor of bovine cerebral cortical membranes at 10 uM. Further details: species or system Bos taurus. In short, it runs like this: as §1
The subject of assay [5] is Mus musculus. Kind of assay: Anticonvulsant activity in mice on ip dose before 80 mg/kg of PTZ (NE=no effect). In kind it is functional, organism-based. Further details: dose 80 mg/kg. In short, it runs like this:
(§3)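 Groups of 10 mice given graded doses ip (0.1 mL) suspended in 1% carboxymethylcellulose vehicle, or vehicle alone; PTZ given 30 min later at 80 mg/kg (anticonvulsant test) or 40 mg/kg subconvulsant (proconvulsant test). Proconvulsant value: dose inducing convulsions in 50% of mice. Highest dose tested 250 mg/kg.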

For assay [6], the system named is Mus musculus. As to the kind of experiment: In vivo ip dose to induce convulsions in mice treated with subconvulsant PTZ (40 mg/kg) (NE=no effect). In kind it is functional, organism-based. In short, it runs like this:
as §3

The subject of assay [7] is Mus musculus. Kind of assay: In vivo ip dose to antagonize Diazepam (2.5 mg/kg) anticonvulsant effect in mice treated with 80 mg/kg PTZ (NE=no effect). In kind it is functional, organism-based. Further details: dose 80 mg/kg. In short, it runs like this: (§4)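 Groups of 10 mice received diazepam 2.5 mg/kg ip, then 10 min later graded ip doses of compound or vehicle; PTZ 80 mg/kg given 15 min after compound. Value: dose antagonizing diazepam's anticonvulsant effect in 50% of mice. Highest dose tested 250 mg/kg.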

Assay [8] has as its system Mus musculus. Kind of assay: In vivo ip dose to induce convulsions in mice treated with subconvulsant PTZ (40 mg/kg). In kind it is functional. The essentials: as §3
Assay [9] has as its system Mus musculus. As to the kind of experiment: In vivo ip dose to antagonize Diazepam (2.5 mg/kg) anticonvulsant effect in mice treated with 80 mg/kg PTZ. The class given is functional. The settings on record: route intraperitoneal. The essentials:
as §4

For assay [10], the target named is T1, GABA-A receptor; anion channel (Bos taurus). The assay is described as §2. In short, it runs like this: as §1

For `O=C(NCCc1ccccc1)C(=O)c1c[nH]c2ccc([N+](=O)[O-])cc12`, the inhibition in assay [1] worked out at 39%.
Compound `O=C(NCCc1ccc(Cl)cc1)C(=O)c1c[nH]c2ccc([N+](=O)[O-])cc12` yielded an inhibition in assay [2] of 0%.
Still for that read-out and setting: the result for `O=C(NCCc1ccccc1)C(=O)c1c[nH]c2ccc(Cl)cc12` reads 25%.
In the case of `O=C(NCCc1c[nH]c2ccccc12)C(=O)c1c[nH]c2ccccc12`, in assay [3], the Ratio came to 1. Moreover, the pKi in assay [4] was 5.82. The compound also registered an inhibition in assay [2] of 83%.
Regarding `COc1ccc(CCNC(=O)C(=O)c2c[nH]c3ccc(Cl)cc23)cc1OC`, the Ratio in [3] is 1.3. In assay [4], this compound gave a pKi of 6.15. The same compound came in with an inhibition in [2] of 94%.
The corresponding values for `O=C(NCCc1ccc(O)cc1)C(=O)c1c[nH]c2ccc(Cl)cc12` are 0.8, 5.66 and 83%.
In turn, `COc1ccc(CCNC(=O)C(=O)c2c[nH]c3ccc([N+](=O)[O-])cc23)cc1` registered an inhibition in [2] of 32%.
`COc1ccc(CCNC(=O)C(=O)c2c[nH]c3ccccc23)cc1`: the result in assay [5] was inactive. For the same compound, the Ratio in assay [3] came out at 1.3. Besides, the ED50 result in assay [6] and in assay [7] was “inactive” throughout. In addition, in assay [4], the pKi is 7.05. In [2], this compound registered an inhibition of 97%.
For `O=C(NCCc1ccc(O)cc1)C(=O)c1c[nH]c2ccc([N+](=O)[O-])cc12`, the result in assay [5] was inactive. Further, the Ratio in assay [3] turned out to be 0.7. Moreover, the ED50 in assay [8] came out at 75 mg/kg; in [9], 50 mg/kg. In assay [4], the pKi is 6.46. Moreover, the inhibition in assay [2] turned out to be 100%.
As to `O=C(NCCc1ccc(Cl)cc1)C(=O)c1c[nH]c2ccc(Cl)cc12`, the inhibition in assay [2] turned out to be 4%.
For the compound `O=C(NCCc1ccc(O)c(O)c1)C(=O)c1c[nH]c2ccc([N+](=O)[O-])cc12`, the result in assay [5] was inactive. Also, in assay [3], the Ratio turned out to be 0.64. The compound also had an inhibition in [10] of 100%. Besides, the ED50 in assay [8] was 100 mg/kg; in [9], 75 mg/kg. In assay [4], this compound showed a pKi of 6.55.
The compound `O=C(NCCc1c[nH]c2ccccc12)C(=O)c1c[nH]c2ccc(Br)cc12` showed an inhibition in assay [2] of 62%.
Turning to `COc1ccc(CCNC(=O)C(=O)c2cn(C)c3ccccc23)cc1`, in assay [2], the inhibition came out at 67%.
With `COc1ccc(CCNC(=O)C(=O)c2c[nH]c3ccccc23)cc1OC`, the Ratio in assay [3] turned out to be 1.3. The pKi in [4] is 6.29. Moreover, the inhibition in assay [2] is 96%.
Turning to `O=C(NCCc1ccc(Cl)cc1)C(=O)c1c[nH]c2ccccc12`, the Ratio in assay [3] came to 1.2. Further, the negative-log Ki (pKi) in [4] was 6.47.
Compound `Cn1cc(C(=O)C(=O)NCCc2ccc(O)cc2)c2ccccc21` registered an inhibition in assay [2] of 58%.
For the compound `O=C(NCCc1c[nH]c2ccccc12)C(=O)c1c[nH]c2ccc([N+](=O)[O-])cc12`, in assay [3], the Ratio stood at 0.65. The pKi in [4] was 6.46. This compound also came in with an inhibition in [2] of 90%.
The corresponding values for `O=C(NCCc1ccc(O)cc1)C(=O)c1c[nH]c2ccc(Br)cc12` are 0.8, 5.64 and 75%.
As to `O=C(NCCc1ccccc1)C(=O)c1c[nH]c2ccccc12`, the result in assay [5] was inactive. In addition, the Ratio in assay [3] was found to be 1.3. Further, the ED50 result in [6] and in assay [7] was “inactive” in each case. For the same compound, the pKi in [4] was 6.42. This compound also showed an inhibition in assay [2] of 94%.
In assay [2], `O=C(NCCc1c[nH]c2ccccc12)C(=O)c1c[nH]c2ccc(Cl)cc12` came in with an inhibition of 70%.
With `O=C(NCCc1ccc(O)c(O)c1)C(=O)c1c[nH]c2ccc(Cl)cc12`, the Ratio in [3] was found to be 0.52. The compound further had an inhibition in assay [10] of 90%. This compound had a pKi in [4] of 6.00.
The corresponding values for `O=C(NCCc1ccc(O)c(O)c1)C(=O)c1c[nH]c2ccccc12` are 0.92, 68% and 5.38.
On the same counts, the results for `O=C(NCCc1ccc(O)c(O)c1)C(=O)c1c[nH]c2ccc(Br)cc12` are 0.7, 85% and 5.92.
In [10], `Cn1cc(C(=O)C(=O)NCCc2ccc(Cl)cc2)c2ccccc21` showed an inhibition of 25%.
`CCOC(=O)c1ncn2c1CN(C)C(=O)c1cc(F)ccc1-2` [FLUMAZENIL]: the Ratio in [3] was 1. Besides, the pKi in assay [4] is 9.42.
The compound `Cn1cc(C(=O)C(=O)NCCc2c[nH]c3ccccc23)c2ccccc21` registered an inhibition in assay [2] of 39%.
Consider `COc1cccc(CCNC(=O)C(=O)c2c[nH]c3ccccc23)c1`, for which, in assay [3], the Ratio is 1.2. Besides, in [4], the pKi was 7.07. The compound also gave an inhibition in [2] of 97%.
As for `COc1ccc(CCNC(=O)C(=O)c2c[nH]c3ccc([N+](=O)[O-])cc23)cc1OC`, the Ratio in assay [3] amounted to 1.
The compound `COc1ccc(CCNC(=O)C(=O)c2cn(C)c3ccccc23)cc1OC` came in with an inhibition in assay [2] of 51%.
On the same count and under the same terms, the result for `COc1cccc(CCNC(=O)C(=O)c2c[nH]c3ccc([N+](=O)[O-])cc23)c1` reads 25%.
In the case of `O=C(NCCc1ccc(O)cc1)C(=O)c1c[nH]c2ccccc12`, the Ratio in assay [3] came to 0.7. The compound further showed a pKi in assay [4] of 5.62. Besides, the inhibition in assay [2] amounted to 82%.
As to `Cn1cc(C(=O)C(=O)NCCc2ccccc2)c2ccccc21`, the inhibition in [2] was found to be 42%.
In assay [10], `Cn1cc(C(=O)C(=O)NCCc2ccc(O)c(O)c2)c2ccccc21` returned an inhibition of 17%.
Take `CN1C(=O)CN=C(c2ccccc2)c2cc(Cl)ccc21` [DIAZEPAM]: the Ratio in [3] was 1.7. The compound also showed a pKi in assay [4] of 8.00.
